This note sets out measurements from ChEMBL document CHEMBL3853298, “Total synthesis and in vitro bioevaluation of clavaminols A, C, H & deacetyl clavaminol H as potential chemotherapeutic and antibiofilm agents” (Eur J Med Chem, 2016).

A word on the IC50: it is the concentration needed to halve the response being measured. In general, MIC refers to the smallest concentration in the dilution series that meets the test's criterion for growth inhibition. A low value points to a more susceptible organism. For orientation: MBC means the lowest tested concentration that kills the bacteria rather than only halting them. The MFC is the lowest tested concentration that kills the fungus rather than only halting it. A higher MFC goes with less potent killing.

Values after ≈ are worked out from the molar mass of the structure shown. Active and inactive are the calls of the source.

The nature of assay [1]: Cytotoxicity against human SKOV3 cells assessed as cell growth inhibition by MTT assay. The settings on record: SK-OV-3. The format is functional, cell-based. On the technique in general: Tetrazolium dyes change colour on reduction, which living cells bring about.
Assay [2] can be described thus: Cytotoxicity against human DU145 cells assessed as cell growth inhibition by MTT assay. Type of assay: functional, cell-based. The following applies: DU-145.
Assay [3] has as its system Candida albicans. The experiment in a line: Antifungal activity against Candida albicans MTCC 4748 after 24 hrs by well diffusion method. Type of assay: functional. The following applies: MTCC 4748, 24 h. A digest of the protocol:
(§1)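 Candida/Issatchenkia lawns (0.1 mL suspension) on Mueller-Hinton agar; 6.0 mm bored wells receive compound across a 250 to 0.48 per-well dose range, methanol as negative control. Plates kept 24 h at 30 °C. MIC is the lowest concentration producing a visible inhibition zone. Duplicate runs, mean values.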
On the technique in general: Agar diffusion results depend on both activity and mobility in agar.

A short description of assay [4]: Antifungal activity against Candida parapsilosis MTCC 1744 after 24 hrs by well diffusion method. The format is functional. A digest of the protocol: as §1
The next assay relates to Pichia sporocuriosa. Nature of the assay: Antifungal activity against Issatchenkia hanoiensis MTCC 4755 after 24 hrs by well diffusion method. The format is functional. The settings on record: MTCC 4755, 24 h. The gist of the method: as §1
In a further assay the test system is Staphylococcus aureus. The experiment in a line: Bactericidal activity against Staphylococcus aureus MTCC 96 after 24 hrs. Type of assay: functional. The settings on record: MTCC 96, 24 h. The gist of the method: (§2)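 Broth macrodilution in Mueller Hinton broth, compound serially diluted from 150 down to 0. Overnight bacterial culture added to a final 1.5 × 10^8 CFU/mL (0.5 McFarland), 24 h at 37 °C. Suspension then subcultured onto Mueller Hinton agar for 24 h at 37 °C. MBC is the lowest concentration killing the strain. Duplicates.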

The subject of assay [5] is Micrococcus luteus. Nature of the assay: Bactericidal activity against Micrococcus luteus MTCC 2470 after 24 hrs. The format is functional. The following applies: MTCC 2470, 24 h. The gist of the method: as §2
Another assay has as its system Raoultella planticola. Nature of the assay: Bactericidal activity against Klebsiella planticola MTCC 530 after 24 hrs. Type of assay: functional. The settings on record: MTCC 530, 24 h. A digest of the protocol: as §2
For a further assay, the system named is Pseudomonas aeruginosa. Nature of the assay: Bactericidal activity against Pseudomonas aeruginosa MTCC 2453 after 24 hrs. Type of assay: functional. The settings on record: MTCC 2453, 24 h. A digest of the protocol:
as §2

Assay [6] has as its system Candida albicans. Nature of the assay: Fungicidal activity against Candida albicans MTCC 854 after 24 hrs. The following applies: MTCC 854, 24 h. The format is functional. The gist of the method: (§3)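 Candida grown overnight in Mueller Hinton broth. Compound serially diluted in the same broth from 150 to 0 and inoculated to a final 1.5 × 10^8 CFU/mL (0.5 McFarland), then 24 h at 37 °C. Tube contents plated onto Mueller Hinton agar for 24 h at 37 °C. MFC is the lowest concentration killing the yeast. Duplicates.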

Assay [7] relates to Candida albicans. The experiment in a line: Fungicidal activity against Candida albicans MTCC 3017 after 24 hrs. The format is functional. The following applies: MTCC 3017, 24 h. The gist of the method: as §3
Assay [8] has as its system Candida albicans. Nature of the assay: Fungicidal activity against Candida albicans MTCC 7315 after 24 hrs. The format is functional. The settings on record: MTCC 7315, 24 h. The gist of the method:
as §3

The subject of another assay is Nakaseomyces glabratus. Nature of the assay: Fungicidal activity against Candida glabrata MTCC 3019 after 24 hrs. Type of assay: functional. The settings on record: MTCC 3019, 24 h. The gist of the method: as §3
In assay [9] the test system is Micrococcus luteus. The experiment in a line: Antibiofilm activity against Micrococcus luteus MTCC 2470 incubated for 24 hrs under static condition by crystal violet staining-based assay. Type of assay: functional. A digest of the protocol:
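Strains grown overnight in tryptone soy broth with 0.5% glucose. Compound (250 to 0) mixed with inoculum at 5 × 10^5 CFU/mL in polystyrene microtiter plates. Non-adherent cells washed off with PBS; wells stained with 0.1% crystal violet, dye solubilised in 95% ethanol, absorbance read at 540 nm. IC50 for 50% biofilm inhibition taken from dose-response curves. Triplicates, mean ± S.D.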

The test system of assay [10] is Micrococcus luteus. Nature of the assay: Induction of intracellular ROS accumulation in Micrococcus luteus MTCC 2470 sessile biofilm cells at 2 to 4 ug/ml after 24 hrs by DCFH-DA staining-based assay. The format is functional, cell-based. The gist of the method:
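Intracellular ROS was measured in M. luteus MTCC 2470 biofilms grown in 24-well plates. Mature biofilms were treated and incubated 24 h at 30 °C together with […] DCFH-DA. Well contents were centrifuged at 5000 × g for 10 min. Fluorescence (ex 485/em 535 nm) was read separately for supernatant and for sessile cells resuspended in PBS. Triplicate, mean ± S.D.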

For `CCCCCCCCC[C@H](O)[C@@H](C)N` [CLAVAMINOL A], the concentration for half-maximal inhibition (IC50) in assay [1] is 12.5 µM; in [2], 10.8 µM; with Micrococcus luteus [9], 0.8 µg/mL (≈ 3.97 µM). In addition, the MIC (with Candida albicans [3]; in assay [4]; against Pichia sporocuriosa) was 31.2 µg/mL (≈ 155 µM) in each case. In addition, the MBC in the assay with Staphylococcus aureus stood at 15.6 µg/mL (≈ 77.5 µM); in the assay with Micrococcus luteus [5] it was 7.8 µg/mL (≈ 38.7 µM); against Raoultella planticola, 15.6 µg/mL (≈ 77.5 µM); with Pseudomonas aeruginosa, 15.6 µg/mL (≈ 77.5 µM). Besides, the MFC in the assay on Candida albicans [6], against Candida albicans [7], in the assay on Candida albicans [8] and against Nakaseomyces glabratus was 31.2 µg/mL (≈ 155 µM) each time. In addition, in the assay on Micrococcus luteus [10], the outcome was Active.
